How the values were obtained:
[1] = Growth inhibition of human NCI60 cells after 48 hrs by SRB assay; type: functional; settings: NCI60, 48 h; for CC50: read-out: LC50 (the source's name)
[2] = tested on: Calf thymus DNA; assay: Binding affinity to calf thymus DNA assessed as change in melting temperature after 4 hrs; type: nucleic-acid assay; settings: Bos taurus
In short: (§1)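 Calf thymus DNA at a fixed 100 μM (DNAp, 50 μM bp) in pH 7.00 buffer of 10 mM NaH₂PO₄/Na₂HPO₄ and 1 mM Na₂EDTA, 1:5 ligand/DNAp ratio, DMSO ≤0.3% v/v. Mixture kept at 37 °C for the stated time, then melted while absorbance at 260 nm was monitored. Tm taken at the midpoint of the normalized profile; ΔTm = Tm(DNA+ligand) − Tm(DNA), corrected for DMSO; mean of at least three runs.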

[3] = tested on: K562; assay: Cytotoxicity against human K562 cells after 96 hrs by alamar blue assay; type: functional, cell-based; settings: K562, 96 h
In short: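 K562 cells kept in RPMI with 10% fetal calf serum and 2 mM glutamine, seeded at 10⁴ cells/mL. Compounds serially diluted in DMSO and added in triplicate; exposure 96 h at 37 °C, 5% CO₂. Alamar Blue (1 μM final) then added for a further 4 h; read by fluorescence emission at 580-620 nm.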

[4] = tested on: Calf thymus DNA; assay: Binding affinity to calf thymus DNA assessed as change in melting temperature after 18 hrs; type: nucleic-acid assay; settings: Bos taurus; in short: as §1

| Structure (SMILES) | GI50 [1] [nM] | TGI [1] [nM] | CC50 [1] [nM] | ΔTm [2] [°C] | IC50 [3] [nM] | ΔTm [4] [°C] |
| --- | --- | --- | --- | --- | --- | --- |
| COc1cc2c(cc1OC)C(=O)N1C=C(c3ccc(C)cc3)C[C@H]1C=N2 | 2 | 180 | 8900 | 9.8 | 0.28 | 10.1 |
| COc1cc2c(cc1OC)C(=O)N1C=C(c3c(C)cccc3C)C[C@H]1C=N2 | 851 | 3460 | 20900 | 0.5 | > 1000 | 0.5 |
| COc1cc2c(cc1OC)C(=O)N1C=C(c3ccc4c(c3)OCO4)C[C@H]1C=N2 | 2 | 30 | 3630 | 10.3 | 0.47 | 10.3 |
| COc1cccc(C2=CN3C(=O)c4cc(OC)c(OC)cc4N=C[C@@H]3C2)c1 | 11 | 60 | 4070 | 10.1 | 0.45 | 10.2 |
| C=Cc1ccc(C2=CN3C(=O)c4cc(OC)c(OC)cc4N=C[C@@H]3C2)cc1 | 5 | 10 | 620 | 9 | 69 | 9.2 |
| COc1cc2c(cc1OC)C(=O)N1C=C(c3ccc(C#N)cc3)C[C@H]1C=N2 | 3 | 150 | 7410 | 10.9 | 19.8 | 11 |
| COc1cc2c(cc1OC)C(=O)N1C=C(c3ccc(SC)cc3)C[C@H]1C=N2 | 5 | 20 | 1440 | 10.5 | 19 | 10.7 |
| COc1cc2c(cc1OC)C(=O)N1C=C(c3ccc(C(C)(C)C)cc3)C[C@H]1C=N2 | 2 | 50 | 1940 | 9 | 47.8 | 9.2 |
| COc1cc2c(cc1OC)C(=O)N1C=C(c3ccccc3C)C[C@H]1C=N2 | 12 | 250 | 10700 | 6.8 | 9.3 | 6.9 |
| COc1cc2c(cc1OC)C(=O)N1C=C(c3ccc(Cl)cc3)C[C@H]1C=N2 | 2 | 70 | 4470 | 9.9 | 31.3 | 10.2 |
| COc1ccc2cc(C3=CN4C(=O)c5cc(OC)c(OC)cc5N=C[C@@H]4C3)ccc2c1 | 0.9 | 7 | 270 | – | 2.3 | – |
| COc1cc2c(cc1OC)C(=O)N1C=C(c3cccc(C#N)c3)C[C@H]1C=N2 | 4 | 560 | 16200 | – | 15.1 | – |
| COc1cc2c(cc1OC)C(=O)N1C=C(c3ccc(C(=O)NCCN(C)C)cc3)C[C@H]1C=N2 | 19 | 90 | 3890 | – | 114 | – |
| COc1cc2c(cc1OC)C(=O)N1C=C(c3cccc4c3Sc3ccccc3S4)C[C@H]1C=N2 | 501 | 1740 | 8910 | – | > 1000 | – |
| COc1cc2c(cc1OC)C(=O)N1C=C(c3cccc([N+](=O)[O-])c3)C[C@H]1C=N2 | 5 | 50 | 5620 | – | 58.1 | – |
| COc1cc2c(cc1OC)C(=O)N1C=C(c3ccc(C(=O)O)cc3)C[C@H]1C=N2 | 13200 | 23400 | 25100 | – | > 1000 | – |
| COc1cc2c(cc1OC)C(=O)N1C=C(c3ccc(Cl)c(Cl)c3)C[C@H]1C=N2 | 3 | 50 | 3020 | – | 106 | – |
| COc1cc2c(cc1OC)C(=O)N1C=C(c3cn[nH]c3)C[C@H]1C=N2 | 12 | 270 | 6460 | – | 20.1 | – |

| Structure (SMILES) | GI50 [1] [nM] | TGI [1] [nM] | CC50 [1] [nM] | ΔTm [2] [°C] | IC50 [3] [nM] | ΔTm [4] [°C] |
| --- | --- | --- | --- | --- | --- | --- |
| COc1cc2c(cc1OC)C(=O)N1C=C(/C=C/c3ccccc3)C[C@H]1C=N2 | 4 | 20 | 1580 | – | 0.1 | – |
| COc1cc2c(cc1OC)C(=O)N1C=C(c3ccc(OCCCN(C)C)cn3)C[C@H]1C=N2 | 4 | 60 | 4070 | – | 9.4 | – |
| COc1cc2c(cc1OC)C(=O)N1C=C(/C=C/c3ccc(Cl)cc3)C[C@H]1C=N2 | 5 | 20 | 1000 | – | 15.4 | – |
| COc1cc2c(cc1OC)C(=O)N1C=C(c3cccc4c3sc3ccccc34)C[C@H]1C=N2 | 25 | 220 | 5370 | – | 163 | – |
| COc1cc2c(cc1OC)C(=O)N1C=C(c3ccc(C(=O)NCCCN(C)C)cc3)C[C@H]1C=N2 | 58 | 830 | 35500 | – | 165 | – |
| COc1cc2c(cc1OC)C(=O)N1C=C(c3ccc4[nH]ccc4c3)C[C@H]1C=N2 | 5 | 40 | 7080 | – | 12.6 | – |
| COc1cc2c(cc1OC)C(=O)N1C=C(c3ccc(N4CCOCC4)cc3)C[C@H]1C=N2 | 5 | 160 | 13200 | – | 8.8 | – |
| COc1cc2c(cc1OC)C(=O)N1C=C(c3cccc(N)c3)C[C@H]1C=N2 | 4 | 50 | 5890 | – | 59.5 | – |
| COc1cc2c(cc1OC)C(=O)N1C=C(c3c(OC)cccc3OC)C[C@H]1C=N2 | 110 | 1100 | 11700 | – | 61 | – |
| COc1cc2c(cc1OC)C(=O)N1C=C(c3ccc(C(N)=O)cc3)C[C@H]1C=N2 | 9 | 460 | 13800 | – | 15.6 | – |
| COc1cc2c(cc1OC)C(=O)N1C=C(c3ccc(C(C)(C)C)cc3)C[C@H]1[C@H](S(=O)(=O)O)N2 | 8 | 50 | 47.8 | – | 70 | – |
| COc1cc2c(cc1OC)C(=O)N1C=C(c3ccccc3)C[C@H]1[C@H](S(=O)(=O)O)N2 | 54 | 430 | 2.5 | – | 16.5 | – |
| COC(=O)c1cccc(C2=CN3C(=O)c4cc(OC)c(OC)cc4N=C[C@@H]3C2)c1 | 5 | 40 | 7580 | – | 12.4 | – |
| COc1cccc(C2=CN3C(=O)c4cc(OC)c(OC)cc4N[C@@H](S(=O)(=O)O)[C@@H]3C2)c1 | 5 | 70 | 0.4 | – | 7.1 | – |
| COc1cc2c(cc1OC)C(=O)N1C=C(c3ccc([N+](=O)[O-])cc3)C[C@H]1C=N2 | 4 | 70 | 6920 | – | 13.1 | – |
| COc1cc2c(cc1OC)C(=O)N1C=C(c3cccc4ccccc34)C[C@H]1C=N2 | 138 | 950 | 13900 | – | 572 | – |
| COc1cc2c(cc1OC)C(=O)N1C=C(c3c(F)cccc3F)C[C@H]1C=N2 | 25 | 330 | 4360 | – | 7.1 | – |
| COc1cc2c(cc1OC)C(=O)N1C=C(c3ccc4ccc5cccc6ccc3c4c56)C[C@H]1C=N2 | 398 | 1440 | 10700 | – | 86.2 | – |
